Hits are enriched below; roughly 3.1% of the tested compounds scored in any of these assays.
OX1R antag-1 = antagonists of human orexin 1 receptor (OX1R). 330,000 compounds, 1.8% hits. O43613. AID 485270. inhibition, % at 6.6 µM. OX1R-expressing cells, FRET antagonist read-out; in the data active = inhibition mostly above about 38%, no sharp cut-off; inactive = mostly below about 40%;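 note: 0% = agonist challenge alone and 100% = reference antagonist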
Target sequence (O43613 whole entry, looked up): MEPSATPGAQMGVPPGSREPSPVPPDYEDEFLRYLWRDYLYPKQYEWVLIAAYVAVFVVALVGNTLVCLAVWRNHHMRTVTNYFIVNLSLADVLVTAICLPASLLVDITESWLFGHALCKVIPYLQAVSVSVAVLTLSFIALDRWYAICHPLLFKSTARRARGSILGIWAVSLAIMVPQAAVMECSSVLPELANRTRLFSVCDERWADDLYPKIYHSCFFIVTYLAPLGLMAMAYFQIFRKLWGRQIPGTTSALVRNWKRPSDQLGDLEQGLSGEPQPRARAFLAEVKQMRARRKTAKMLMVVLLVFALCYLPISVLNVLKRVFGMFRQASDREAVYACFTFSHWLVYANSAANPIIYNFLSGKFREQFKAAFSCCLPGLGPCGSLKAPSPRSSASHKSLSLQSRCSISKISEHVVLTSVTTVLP
GPR7 antag = human neuropeptides B/W receptor 1 antagonism. inhibition, % at 4.4 µM. P48145. GPR7-expressing cells, fluorescence antagonist assay. 290,000 compounds, 1.1% hits. AID 1861; in the data active = inhibition above about 16%, passing the limit was not always enough;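 note: cells stimulated with the agonist NPW; 0% = agonist with vehicle and 100% = vehicle without agonist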
CHO parental Ca = signal in parental CHO cells, OX1R antagonist counter-screen | parental CHO-K1, ATP-induced calcium, Fluo-8 fluorescence | inhibition, % at 5.6 µM | 330,000 compounds, 0.63% hits | AID 463079;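 active = inhibition above that plate's mean sample inhibition plus 3 SD, cut at about 26% in these data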;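 note: 0% = ATP-challenged DMSO wells and 100% = DMSO wells without ATP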
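Measured by: calcium-sensitive Fluo-8 fluorescence / Test system: CHO parental line / Controls: ATP-challenged DMSO wells low, unchallenged DMSO wells high / Measure: % inhibition / Compound: single nominal dose of 5.6 µM per compound / Replicates: single well per compound, no replicates / Reagent: ATP as calcium-mobilizing challenge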
GalR3 antagonist = blocks the human galanin receptor 3; O60755; HEK293 GalR3-CNG cAMP membrane potential fluorescence; galR3 body fused to GalR1 C-terminus; inhibition, % at 3 µM; 360,000 compounds, 0.44% hits;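 active = inhibition above the screen-wide average plus 3 SD, cut at about 13% in these data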;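 note: forskolin and galanin both at EC90 stimulate the cells; cAMP rise reported by CNG channel membrane potential dye signal; 0% = forskolin plus galanin with DMSO and 100% = forskolin alone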
OX1R antag-2 = blocks the human orexin 1 receptor. 330,000 compounds, 0.43% hits. AID 434989. CHO/OX1R cells, Fluo-8 calcium fluorescence, orexin A. inhibition, % at 5 µM. O43613;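 active = inhibition above its plate's threshold, mean inhibition of all tested compounds on the plate plus 3 SD, cut at about 37% in these data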;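 note: 0% = orexin A challenge wells and 100% = SB-334867-A antagonist wells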
The depositor's hits bear a star.

For O=C1CN(/N=C/c2ccc([N+](=O)[O-])o2)C(=O)N1 the results were OX1R antag-1 84.3*, GPR7 antag -14.8, CHO parental Ca 0.3 and OX1R antag-2 1.2.
COc1cc(OC)cc(C(=O)N[C@H](C(=O)OCC(=O)Nc2ccc(C(N)=O)cc2)C(C)C)c1 was read as OX1R antag-1 -2.3, GPR7 antag -0.7, CHO parental Ca 0.3, GalR3 antagonist -3.9 and OX1R antag-2 -12.5.
`O=C(Nc1ccccc1-c1nnc(SCc2ccc(Cl)cc2)o1)c1ccccc1` gave OX1R antag-1 9.8, GPR7 antag -17.5, CHO parental Ca -10.0, GalR3 antagonist -2.3 and OX1R antag-2 -13.8.
Screening CC(C)Cn1c(N)c(C(=O)COC(=O)C2=COCCO2)c(=O)n(C)c1=O returned OX1R antag-1 10.1, GPR7 antag 18.5*, CHO parental Ca -17.7, GalR3 antagonist -5.3 and OX1R antag-2 -11.8.
`COc1cccc(C=Nc2ccc(N3CCOCC3)cc2)c1O` gave OX1R antag-1 4.1, GPR7 antag -15.1, CHO parental Ca -13.7, GalR3 antagonist -6.0 and OX1R antag-2 -32.1.
`CN(Cc1ccco1)S(=O)(=O)c1ccc(CN2C(=O)c3cccnc3C2=O)s1` gave OX1R antag-1 10.0, GPR7 antag -1.0, CHO parental Ca -4.4, GalR3 antagonist 3.3 and OX1R antag-2 0.4.
Screening COc1ccc(Nc2c[nH]c(=O)[nH]c2=O)cc1 returned GalR3 antagonist -1.9.
`Cc1csc(NC(=O)c2cccnc2Cl)n1` gave OX1R antag-1 8.2, CHO parental Ca 1.5, GalR3 antagonist -6.3 and OX1R antag-2 -7.1.
Cc1cccc(C)c1NC(=O)C1(C)CSCC(=O)N1CCc1ccc(O)cc1 (stereo not drawn) was read as GalR3 antagonist -4.9.
For CC(C)COc1nc2c(c(=O)n(C)c(=O)n2C)n1C the results were OX1R antag-1 5.0, GPR7 antag active, CHO parental Ca -5.1, GalR3 antagonist -9.9 and OX1R antag-2 -16.6.
Screening O=C(O)c1oc2ccccc2c1CSc1ccc(Cl)cc1 returned OX1R antag-1 63.1*, GPR7 antag -3.0, CHO parental Ca 0.7, GalR3 antagonist -7.3 and OX1R antag-2 -11.5.
Screening CCc1nccn1C(=O)c1cnn2c(C(F)F)cc(-c3ccccc3)nc12 returned OX1R antag-1 65.6*, GPR7 antag -9.5, CHO parental Ca -16.1 and OX1R antag-2 -23.2.
CC(C)C(=O)N1CCN(c2ccc(NC(=O)c3ccc([N+](=O)[O-])o3)cc2)CC1 was read as OX1R antag-1 46.0*, GPR7 antag -7.0, CHO parental Ca -2.1, GalR3 antagonist -2.7 and OX1R antag-2 -8.7.
`COc1ccccc1C(=O)NCCNc1nc2cc(C)cc(C)c2cc1C#N` gave OX1R antag-1 40.9, GPR7 antag 10.9, CHO parental Ca -30.5, GalR3 antagonist -6.4 and OX1R antag-2 -10.8.
Screening O=[N+]([O-])c1ccc(-c2ccc(/C=N/O)o2)cc1 returned OX1R antag-1 18.6, GPR7 antag -1.3, CHO parental Ca -2.5, GalR3 antagonist -6.1 and OX1R antag-2 -14.0.
COc1cc2c(c3c1c(=O)c1cccc(F)c1n3C)C=CC(C)(C)O2 was read as GalR3 antagonist -4.6.
CCN1CCc2c(OCC(=O)N3CCCc4ccccc43)cccc2C1=O was read as OX1R antag-1 15.8, GPR7 antag 1.4, CHO parental Ca -8.3, GalR3 antagonist 5.2 and OX1R antag-2 -25.1.
For CCC(=O)N/C(=N/c1nc(C)cc(C)n1)Nc1ccc(C)cc1 the results were OX1R antag-1 -4.3, GPR7 antag 9.1, CHO parental Ca -8.2, GalR3 antagonist -12.6 and OX1R antag-2 -7.7.
For COc1ccc(N=Cc2c(O)[nH]c3ccccc23)cc1 the results were OX1R antag-1 36.4, GPR7 antag -12.2, CHO parental Ca -24.5, GalR3 antagonist -1.5 and OX1R antag-2 -24.2.
Cc1ccc(C(C(=O)NC2CCCC2)N(C(=O)Cc2cccs2)c2ccc(C)c(C)c2)o1 (stereo not drawn) was read as OX1R antag-1 52.5*, GPR7 antag 11.2, CHO parental Ca 39.7*, GalR3 antagonist -4.6 and OX1R antag-2 13.2.
Cc1cccc(C(=O)N2CCN(c3ccc([N+](=O)[O-])c(N4CCOCC4)c3)CC2)c1 was read as OX1R antag-1 75.1*, GPR7 antag -2.0, CHO parental Ca -10.5, GalR3 antagonist -7.2 and OX1R antag-2 -60.5.
Screening C[C@H](O)[C@@H]1C(=O)N2CCc3c([nH]c4cccc(-c5ccccc5)c34)[C@@H]2C[C@@H]1N(C)CC1CCCCC1 returned GalR3 antagonist -4.0.
`CCOc1ccc(Br)cc1CC(=O)O` gave OX1R antag-1 16.9, GPR7 antag 17.8, CHO parental Ca -24.2, GalR3 antagonist 1.2 and OX1R antag-2 -15.0.
For N/C(=N\OC(=O)COc1ccc(Br)cc1Cl)c1cccnc1 the results were OX1R antag-1 9.1, GPR7 antag -6.1, CHO parental Ca -19.6, GalR3 antagonist -6.4 and OX1R antag-2 -13.8.
For COC(=O)c1ccc2nc(-c3ccc(Cl)cc3)c(Cc3ccccc3)n2c1 the results were GalR3 antagonist -6.7.
Screening CN(C)S(=O)(=O)c1ccc(Cl)c(C(=O)Nc2ccccc2[N+](=O)[O-])c1 returned OX1R antag-1 43.9, GPR7 antag -6.9, CHO parental Ca -12.6, GalR3 antagonist -0.1 and OX1R antag-2 -27.2.
For O=C1NCCCC1C(=O)N/N=C/c1ccc([N+](=O)[O-])cc1 (stereo not drawn) the results were OX1R antag-1 53.6*, GPR7 antag -6.8, CHO parental Ca -6.2, GalR3 antagonist -2.2 and OX1R antag-2 -12.2.
`COc1ccc(OC)c(COC(=O)c2cc([N+](=O)[O-])ccc2N2CCOCC2)c1` gave OX1R antag-1 32.2*, CHO parental Ca -15.4, GalR3 antagonist -4.1 and OX1R antag-2 5.3.
Screening O=[N+]([O-])c1cnc2ccccc2c1 returned OX1R antag-1 71.4*, GPR7 antag -6.2, CHO parental Ca -7.6, GalR3 antagonist 0.1 and OX1R antag-2 -3.0.
`Cc1nc2ccccc2c2oc(C(=O)Nc3ccc(C(C)C)cc3)cc12` gave OX1R antag-1 66.4*, GPR7 antag -25.5, CHO parental Ca -41.6, GalR3 antagonist -1.7 and OX1R antag-2 -16.0.
`C=CC(COCc1ccccc1)N(C(=O)OC(C)(C)C)S(=O)(=O)c1ccccc1Br` (stereo not drawn) gave OX1R antag-1 38.4, CHO parental Ca -9.6, GalR3 antagonist -2.0 and OX1R antag-2 -7.3.
`Cc1nc2ccccn2c1C(=O)N/N=C/c1ccc([N+](=O)[O-])o1` gave OX1R antag-1 65.2*, GPR7 antag -14.1, CHO parental Ca 6.5, GalR3 antagonist -7.7 and OX1R antag-2 -12.2.

Assay outcomes as filed in PubChem BioAssay.
